Shown are actives, neighbours in structure and some others; about 1.9% of the full set was active somewhere.
TLR4 MyD88 comp: inhibitors of human TLR4-MyD88 binding. AID 861. O00206+Q99836. actives 0.18% (n = 200,000). HeLa CL3-4 TLR4/MyD88 BLA complementation, FRET ratio. inhibition, % at 8.4 µM; in the data active = inhibition above about 25%;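 note: 0% = vehicle and 100% = reference inhibitor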
MC4R barr agon: agonists of human melanocortin 4 receptor (MC4R) beta-arrestin; P32245; U2OS MC4R beta-arrestin complementation, luminescence; percent of melanotan II response, DMSO zero; activation, % at 8.9 µM; actives 0.98% (n = 360,000);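 active = activation above a per-plate cutoff, the mean activation of sample wells on that plate plus 3 SD, cut at about 8% in these data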
NTR1 agonist: agonists of human neurotensin receptor NTR1; P30989; NTR1-U2OS beta-arrestin-GFP spot imaging, agonist mode; activation, % at 20 µM; actives 0.17% (n = 330,000); AID 493036;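 active = activation at or above 40% of the spot to cytoplasm intensity ratio, with at least 20 cells analyzed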;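 note: 0% = DMSO without peptide and 100% = 100 nM NTR1 peptide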
NOD2-RIPK2 inh: blocks binding of human NOD2 to RIPK2; O43353; CHO BLA complementation NOD2-RIPK2, CCF4 ratio; inhibition, % at 4.98 µM; actives 0.38% (n = 360,000); AID 624267; in the data active = inhibition above about 21%;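 note: 0% = vehicle only and 100% = reference blocker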
Target sequence (O43353 whole entry, looked up): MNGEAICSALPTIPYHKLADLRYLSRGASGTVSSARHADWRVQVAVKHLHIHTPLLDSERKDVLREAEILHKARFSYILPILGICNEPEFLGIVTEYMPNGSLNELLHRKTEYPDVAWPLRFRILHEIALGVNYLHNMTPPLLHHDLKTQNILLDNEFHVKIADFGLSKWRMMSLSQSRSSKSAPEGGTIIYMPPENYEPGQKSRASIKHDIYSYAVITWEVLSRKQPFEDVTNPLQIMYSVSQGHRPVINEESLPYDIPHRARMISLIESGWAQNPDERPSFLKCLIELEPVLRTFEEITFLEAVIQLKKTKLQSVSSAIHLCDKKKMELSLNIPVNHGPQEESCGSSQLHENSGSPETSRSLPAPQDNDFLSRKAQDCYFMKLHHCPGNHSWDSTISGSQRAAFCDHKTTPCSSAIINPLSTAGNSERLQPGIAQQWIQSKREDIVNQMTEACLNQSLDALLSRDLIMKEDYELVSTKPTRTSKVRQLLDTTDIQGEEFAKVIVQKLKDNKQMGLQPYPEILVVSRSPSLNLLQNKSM
MC4R antag cAMP: antagonists of human melanocortin 4 receptor (MC4R); actives 0.48% (n = 360,000); MC4R-expressing cells, MTII-stimulated cAMP, LANCE TR-FRET; P32245; inhibition, % at 6.5 µM;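 active = inhibition above its plate's cutoff, the mean of tested wells on that plate plus 3 SD, cut at about 29% in these data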;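 note: 0% = Melanotan II alone and 100% = Melanotan II plus saturating MCL0020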
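Assay system: U2OS-MC4R stable cell line; Also added: Melanotan II; Technique: Eu-cAMP/anti-cAMP TR-FRET, emission 671 nm; Times: 30-min compound, 1-h challenge, 1-h detection, room temperature.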
TLR9-MyD88 block: inhibitors of human TLR9-MyD88 binding | inhibition, % at 4.98 µM | actives 0.21% (n = 340,000) | AID 504734 | Q9NR96+Q99836 | CHO BLA complementation TLR9-MyD88, CCF4 FRET ratio;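 active = inhibition above the mean over all tested compounds plus 3 SD, cut at about 21% in these data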;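 note: 0% = DMSO only wells and 100% = clavulanate BLA inhibitor control wells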
MC4R barr ag: human MC4R beta-arrestin agonism confirmation; shares compounds with MC4R barr agon; U2OS MC4R beta-arrestin recruitment, luminescence; scaled DMSO 0%, Melanotan II 100%; activation, % at 8.9 µM; actives 31% (n = 2,400); AID 602192;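 active = mean activation across replicates above the hit cutoff set in the earlier primary screen, cut at about 8% in these data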
MOR DOR agonist: OPRM1-OPRD1 heterodimer agonism counter-screen | shares compounds with MC4R barr agon | U2OS PathHunter beta-arrestin, beta-gal luminescence; percent of deltorphin B response, DMSO zero | activation, % at 9.2 µM | actives 5.8% (n = 2,400);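 active = mean activation across replicates exceeds the hit threshold derived in the earlier primary screen, cut at about 18% in these data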;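 note: 100% = deltorphin B at 0.9 µM final and 0% = DMSO alone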
* hit, by the source's call; · = not tested or not shown.

SMILES	TLR4 MyD88 comp	MC4R barr agon	NTR1 agonist	NOD2-RIPK2 inh	MC4R antag cAMP	TLR9-MyD88 block	MC4R barr ag	MOR DOR agonist
O=c1cc(/C=C/c2ccccc2)oc2c1ccc1ccccc12	-1.6	28.6*	25.8	5.9	6.1	-1.1	16.0*	4.4
Cc1ccc2[nH]c(=O)c3cc(C(=O)N(CCCOC(C)C)Cc4ccco4)sc3c2c1	-7.8	35.3*	22.7	7.1	-2.8	-7.1	33.8*	7.8
CC/C(=N/Nc1ccccc1)c1cnnc(-c2ccccc2)n1	-5.4	16.1*	1.4	3.9	4.5	0.0	20.6*	2.4
CN1C(N)=NC(=O)/C1=C/c1ccccc1F	2.1	0.4	-1.3	-2.4	6.2	6.4	·	·
O=C(Nc1ccc2oc(=O)ccc2c1)c1ccc(-c2cccc(Cl)c2)o1	·	19.5*	7.9	5.4	21.4	-7.2	-0.1	8.5
CCSc1nnc(C)c(=O)n1COC(=O)c1ccc(S(=O)(=O)N2CCCC2)cc1	-11.0	-3.4	-1.0	-2.7	3.7	6.6	·	·
O=[N+]([O-])c1ccc(NS(=O)(=O)c2ccc(Cl)c(Cl)c2)cc1	·	·	·	7.5	·	·	·	·
O=C(Nc1ccc(O)c(-c2nc3ccccc3s2)c1)c1cccs1	6.3	24.5*	7.3	-3.0	6.0	-2.6	7.6	-0.6
COc1ccc(C(=O)NCCCC2CCCC2)cc1OC1CCN(C(C)C)CC1	·	2.3	·	9.7	0.8	-12.0	·	·
O=C(NC(=S)Nc1cccc(NC(=O)c2ccccc2Cl)c1)c1cccs1	3.2	14.2*	6.0	-15.9	0.6	-3.2	1.0	0.9
O=C1C2=C(NC(=S)NC2c2ccc(Cl)cc2)NC(c2ccc(Cl)cc2)N1c1ccc(Cl)cc1 (stereo not drawn)	-2.2	18.8*	7.2	-3.5	8.8	-6.6	29.2*	9.2
O=C(Cn1ncc(Cl)c(Cl)c1=O)NC1CCS(=O)(=O)C1 (stereo not drawn)	·	0.5	-1.4	-12.7	7.3	-0.6	·	·
O=C(Nc1ccc(F)cc1)Nc1sccc1-c1nc2ccccc2s1	·	25.2*	2.7	1.4	2.8	2.2	10.3*	3.4
N#Cc1c(N)c2ccccn2c1C(=O)c1ccc(Br)cc1	·	0.6	1.6	1.1	3.1	-4.3	·	·
O=C(Nc1ccc2nn(-c3ccccc3)nc2c1)c1cccs1	4.7	10.5*	3.3	-4.7	10.6	-3.3	1.1	2.7
COc1ccc(N2CCN(C(=O)COc3ccc4c(C)cc(=O)oc4c3C)CC2)cc1	·	-1.4	0.6	1.3	9.6	5.0	·	·
C#CCn1c(=NC(=O)c2ccc(Cl)s2)sc2cccc(OC)c21	-12.5	15.0*	9.0	-14.4	8.8	-2.3	6.4	2.0
Cc1ccccc1NC(=S)N(CCCN1CCCCC1)Cc1ccco1	-6.7	-1.3	1.3	0.4	-2.1	-1.5	·	·
CCOc1ccccc1NC(=O)COC(=O)CN(C)S(=O)(=O)c1ccc(C)cc1	7.5	-2.3	1.6	1.1	16.8	12.3	·	·
O=C(Nc1ccc(C(O)(C(F)(F)F)C(F)(F)F)cc1)c1ccc(Cl)c([N+](=O)[O-])c1	-12.0	14.3*	13.4	0.5	-3.1	-3.4	14.6*	9.7
COc1cc2nc(N3CCN(c4cc(C)ccc4C)CC3)nc(N)c2cc1OC	·	12.1*	7.5	17.9	6.8	2.2	9.8*	20.7*
COC(=O)c1sc2ncccc2c1OCc1ccccc1Cl	5.1	-0.9	7.6	-2.6	15.9	9.8	·	·
C[C@@H](c1ccccc1)N1C[C@H]2CCCN2c2cc(Br)ccc2S1(=O)=O	·	-0.9	0.6	2.9	-7.5	-5.3	·	·
O=c1c2ccccc2oc2ccc(-c3ccc4cc[nH]c4c3)cc12	·	4.3	25.6	-6.5	4.9	-9.2	·	·
CC(C)[C@H](NC(=O)Cc1ccccc1)C(=O)OCc1cc(=O)n2c(n1)sc1ccccc12	1.6	14.1*	1.5	-2.7	25.2	1.8	1.8	3.6
SMILES	TLR4 MyD88 comp	MC4R barr agon	NTR1 agonist	NOD2-RIPK2 inh	MC4R antag cAMP	TLR9-MyD88 block	MC4R barr ag	MOR DOR agonist
CCC1=NN2C(=N)/C(=C\c3cccn3-c3ccc(OC)cc3)C(=O)N=C2S1	-15.5	-1.3	4.3	-3.0	25.7	2.0	·	·
c1ccc(CCC2Cc3ccccc3N2)cc1 (stereo not drawn)	·	1.1	0.1	-1.5	5.1	3.4	·	·
O=C(c1cccc(Br)c1)c1nc2ccccc2[nH]c1=O	·	·	·	-20.0	·	·	·	·
N#C/C(=C\c1ccc(-c2nc3ccccc3s2)o1)C(N)=O	·	20.9*	-0.5	-6.9	-28.4	-6.8	3.2	6.6
CCOc1ccc(Br)cc1S(=O)(=O)Nc1ccc(C(=O)Nc2ccc(C)cc2)cc1	7.1	10.5*	1.8	-8.4	5.7	-9.1	-2.1	4.7
CCC(C)Sc1nc2c(cnn2-c2ccccc2)c(=O)[nH]1 (stereo not drawn)	11.5	10.8*	6.7	-5.8	6.6	-3.8	2.7	2.2
O=C(CNC(=O)c1ccc(Br)o1)Nc1cccc(-c2cnc3ccccc3n2)c1	2.7	16.0*	7.2	1.9	8.6	-11.5	-0.4	4.1
CCC(C(=O)N1CCN(S(=O)(=O)c2ccc(F)cc2)CC1)c1ccccc1 (stereo not drawn)	·	-0.2	-2.4	-5.9	8.5	-4.0	·	·
CCCN(CCC)Cc1c(C(=O)N/N=C/c2ccc(C)o2)nnn1-c1nonc1N	·	13.0*	0.5	3.6	5.7	2.2	2.8	14.2
O=C(NCc1cccc(C(F)(F)F)c1)C1C(=O)Nc2ccccc2C(=O)N1Cc1ccccc1 (stereo not drawn)	·	·	·	-7.8	·	·	·	·
CCc1nnc(NS(=O)(=O)c2ccc(N/C=C/C(=O)c3ccc(C)cc3)cc2)s1	-15.3	-1.0	2.0	7.5	8.8	7.6	·	·
COc1ccc(CCNC(=O)COc2ccc([N+](=O)[O-])cc2)cc1	4.9	-1.4	0.8	0.9	4.4	-3.1	·	·
Oc1ccc(/C=N/Nc2cc(N3CCOCC3)nc(N3CCOCC3)n2)cc1	0.0	4.0	0.9	-2.5	-20.8	3.1	·	·
O=C(N/N=C/c1ccccc1)c1ccc(OCc2ccccc2)cc1	-8.3	11.9*	2.9	-10.1	0.2	8.7	3.2	4.3
O=C(NNC(=O)c1ccccc1Cl)c1csc(N2CCOCC2)n1	·	-2.6	2.0	5.8	7.3	0.3	·	·
CC1CCc2sc(C(=O)Nc3nnc(SCc4ccc(F)cc4)s3)cc2C1 (stereo not drawn)	1.4	32.5*	2.0	-1.4	3.3	5.7	12.5*	2.5
CC(c1ccccc1)c1nnc(NC(=O)Nc2ccccc2F)s1 (stereo not drawn)	·	10.3*	3.0	9.8	7.7	0.3	3.2	6.4
N#C/C(=C\c1ccco1)C(=O)Nn1cnnc1	1.6	-0.8	-0.8	-9.2	-3.3	0.2	·	·

Screening data: PubChem, several laboratories
